For 27 compounds, IC50 and Activity results are on record in ChEMBL document CHEMBL1130327, “Synthesis and antimalarial effects of phenothiazine inhibitors of a Plasmodium falciparum cysteine protease” (J Med Chem, 1997).

A value given as a limit tells only on which side of the number the result lay.

The target of one test is T1, Falcipain 2 (Plasmodium falciparum, UniProt Q9N6S8).
T1 sequence (Q9N6S8 whole entry): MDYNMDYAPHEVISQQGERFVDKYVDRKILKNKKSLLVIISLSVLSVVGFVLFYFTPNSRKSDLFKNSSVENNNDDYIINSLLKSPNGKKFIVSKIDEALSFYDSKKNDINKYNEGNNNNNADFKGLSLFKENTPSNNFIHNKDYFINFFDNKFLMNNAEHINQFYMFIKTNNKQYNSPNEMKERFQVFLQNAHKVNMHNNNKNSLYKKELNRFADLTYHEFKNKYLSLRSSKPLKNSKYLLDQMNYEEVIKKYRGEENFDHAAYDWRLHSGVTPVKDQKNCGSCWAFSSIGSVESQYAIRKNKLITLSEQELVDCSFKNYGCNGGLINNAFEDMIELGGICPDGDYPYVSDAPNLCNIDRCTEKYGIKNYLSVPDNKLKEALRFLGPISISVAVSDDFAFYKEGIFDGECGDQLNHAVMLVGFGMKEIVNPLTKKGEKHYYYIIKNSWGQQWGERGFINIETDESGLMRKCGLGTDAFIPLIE
Nature of the test: Inhibition of falcipain activity. It counts as functional. In a few lines:
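Soluble parasite extract containing falcipain (30 nM) preincubated 30 min at room temperature with compound (100× DMSO stocks) and 10 mM DTT in 0.1 M sodium acetate, pH 5.5. Z-Phe-Arg-AMC then added to 50 μM final. Fluorescence (ex 380, em 460 nm) followed continuously for 30 min. Rates compared with DMSO controls. Multiple concentrations tested in duplicate or triplicate; IC50 extrapolated from % control activity curves.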

Test [1] has as its system Plasmodium falciparum. As to the kind of experiment: Inhibition of parasitaemia in ring-form development assay. It counts as functional, organism-based. In a few lines: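 Ring-stage Itg2 cultures (2 mL) incubated with compound from 100× DMSO stocks. Medium changed at 24 h with inhibitor maintained. At 48 h, new ring forms per 1000 erythrocytes counted on Giemsa-stained smears and compared with 1% DMSO controls.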

Test [2] deals with Hemozoin. Nature of the test: Inhibition of hemoglobin degradation as percentage of organisms with dark swollen food vacuoles. It counts as functional. The settings on record: Plasmodium falciparum. The arrangement: scale not given: the % may be the effect or the level left.
The subject of test [3] is Plasmodium falciparum. As to the kind of experiment: Inhibition of parasitaemia in [3H]hypoxanthine incorporation assay. It counts as functional, organism-based. The method in brief: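 Ring-stage P. falciparum Itg2 cultures (300 μL) given compound from 100× DMSO stocks for 24 h. [3H]hypoxanthine then added (0.0144 μg, 1.2 μCi per well) for a further 18 h. Cells harvested onto glass-fiber filters and counted by scintillation. Uptake compared with 1% DMSO controls; IC50 extrapolated from % control curves.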

Another test concerns MDCK. As to the kind of experiment: Compound was tested for inhibition of MDCK cell metabolism using MTT assay method. The conditions noted are these: Canis lupus familiaris. The format is functional, cell-based. In a few lines: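 MDCK cells cultured overnight in phenol red-free RPMI with 1–100 μM compound (100× DMSO stocks); medium then replaced with MTT (1 mg/mL) for 2 h. Supernatant removed, ethanol added, absorbance read at 560 nm. Compared with cells given 1% DMSO overnight.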
In general terms: Tetrazolium assays rely on reduction of a dye to a coloured formazan, in cell work by metabolically active cells.

In test [4] the test system is Hemozoin. Nature of the test: Inhibition of hemoglobin degradation as percentage of organisms with dark swollen food vacuoles; 50-90%. The format is functional. The arrangement: scale not given: the % may be the effect or the level left. The settings on record: Plasmodium falciparum.
The subject of test [5] is Hemozoin. As to the kind of experiment: Inhibition of hemoglobin degradation as percentage of organisms with dark swollen food vacuoles; 10-50%. It counts as functional. The arrangement: scale not given: the % may be the effect or the level left. The settings on record: Plasmodium falciparum.
The test system of test [6] is Hemozoin. As to the kind of experiment: Inhibition of hemoglobin degradation as percentage of organisms with dark swollen food vacuoles; 0-10%. The format is functional. Further details: scale not given: the % may be the effect or the level left. The conditions noted are these: Plasmodium falciparum.

For the compound `COc1cccc(C2CC3=Nc4ccc(Cl)cc4SC3=C(O)C2)c1` (stereo not drawn), at Falcipain 2, the IC50 is 20 µM.
Regarding `CC1(C)CC2=Nc3ccc(Cl)cc3S(=O)(=O)C2=C(O)C1`, the IC50 was 20 µM in the test with Plasmodium falciparum [1], 5 µM against Falcipain 2, 60 µM in the test on Plasmodium falciparum [3] and greater than 100 µM in the test with MDCK. In the test with Hemozoin [2], this compound gave an Activity greater than 90%.
With `COc1ccc(C2CC3=Nc4ccc(Cl)cc4S(=O)(=O)C3=C(O)C2)cc1` (stereo not drawn), the IC50 against Falcipain 2 stood at 30 µM.
`COc1cccc(C2CC3=Nc4ccc(Cl)cc4S(=O)(=O)C3=C(O)C2)c1OC` (stereo not drawn): the IC50 is 2 µM in the test with Plasmodium falciparum [1], 4 µM on Falcipain 2, 2 µM in the test on Plasmodium falciparum [3] and greater than 100 µM in the test on MDCK. The same compound came in with an Activity in the test on Hemozoin [2] greater than 90%.
As for `O=S1(=O)C2=C(O)CC(c3ccc(Cl)cc3Cl)CC2=Nc2ccc(Cl)cc21` (stereo not drawn), 30 µM corresponded to half-maximal inhibition against Falcipain 2 (IC50).
Take `COc1cccc(C2CC3=Nc4ccc(Cl)cc4SC3=C(O)C2)c1OC` (stereo not drawn): half-maximal inhibition on Falcipain 2 (IC50) was put at 10 µM.
Regarding `O=S1(=O)C2=C(O)CC(c3ccccc3)CC2=Nc2ccc(Cl)cc21` (stereo not drawn), the IC50 in the test on Plasmodium falciparum [1] stood at 5 µM; at Falcipain 2, 4 µM; in the test with Plasmodium falciparum [3], 5 µM. This compound had an Activity with Hemozoin [4] of 90%.
Regarding `COc1cccc(C2CC3=Nc4ccc(F)cc4SC3=C(O)C2)c1OC` (stereo not drawn), inhibition at Falcipain 2 was half-maximal at 20 µM (IC50).
The same measure, in the same setting: as for `CC1(C)CC2=Nc3ccc(Cl)cc3SC2=C(O)C1`, the figure is 30 µM.
Regarding `O=S1(=O)C2=C(O)CC(c3ccc(Cl)cc3)CC2=Nc2ccc(Cl)cc21` (stereo not drawn), the IC50 with Plasmodium falciparum [1] was determined as 4 µM; against Falcipain 2, 4 µM; in the test on Plasmodium falciparum [3], 8 µM. Also, the Activity with Hemozoin [5] amounted to 50%.
At Falcipain 2, `COc1ccc(C2CC3=Nc4ccc(Cl)cc4S(=O)(=O)C3=C(O)C2)cc1OC` (stereo not drawn) yielded an IC50 of 50 µM.
On the same count and under the same terms, for `CC1(C)CC2=Nc3ccc(F)cc3SC2=C(O)C1` the value was 60 µM.
For the compound `COc1ccc(C2CC3=Nc4ccc(F)cc4SC3=C(O)C2)cc1OC` (stereo not drawn), at Falcipain 2, 20 µM corresponded to half-maximal inhibition (IC50).
For the compound `OC1=C2Sc3cc(Cl)ccc3N=C2CC(c2ccccc2)C1` (stereo not drawn), at Falcipain 2, the IC50 is 10 µM.
On to `COc1cccc(C2CC3=Nc4ccc(F)cc4S(=O)(=O)C3=C(O)C2)c1` (stereo not drawn), for which the IC50 was 3 µM in the test with Plasmodium falciparum [1], 5 µM against Falcipain 2, 3 µM in the test with Plasmodium falciparum [3] and greater than 100 µM with MDCK. For the same compound, the Activity with Hemozoin [4] is 90%.
For `OC1=C2Sc3cc(Cl)ccc3N=C2CC(c2ccc(Cl)cc2)C1` (stereo not drawn), the IC50 in the test on Plasmodium falciparum [1] amounted to 3 µM; on Falcipain 2, 4 µM; in the test on Plasmodium falciparum [3], 6 µM; in the test with MDCK it was 10 µM. Further, the Activity in the test on Hemozoin [6] is less than 10%.
Turning to `OC1=C2Sc3cc(F)ccc3N=C2CC(c2ccccc2)C1` (stereo not drawn), the IC50 against Falcipain 2 is 20 µM.
In turn, `COc1cccc(C2CC3=Nc4ccc(F)cc4SC3=C(O)C2)c1` (stereo not drawn) yielded an IC50 on Falcipain 2 of 20 µM.
Turning to `COc1ccc(C2CC3=Nc4ccc(F)cc4S(=O)(=O)C3=C(O)C2)cc1OC` (stereo not drawn), the IC50 in the test on Plasmodium falciparum [1] was 1 µM; against Falcipain 2 it was 5 µM; in the test with Plasmodium falciparum [3], 3 µM. The Activity with Hemozoin [5] amounted to 50%.
On to `CC1(C)CC2=Nc3ccc(F)cc3S(=O)(=O)C2=C(O)C1`, for which the IC50 in the test on Plasmodium falciparum [1] was 30 µM; against Falcipain 2, 5 µM; in the test on Plasmodium falciparum [3], 100 µM; with MDCK, greater than 100 µM. For the same compound, in the test on Hemozoin [2], the Activity was greater than 90%.
With `OC1=C2Sc3cc(Cl)ccc3N=C2CCC1`, the IC50 against Falcipain 2 amounted to 40 µM.
On the same count and under the same terms, for `OC1=C2Sc3cc(F)ccc3N=C2CC(c2ccc(Cl)cc2Cl)C1` (stereo not drawn) the value was 10 µM.
On to `O=S1(=O)C2=C(O)CC(c3ccc(Cl)cc3)CC2=Nc2ccc(F)cc21` (stereo not drawn), for which the IC50 came out at 6 µM in the test on Plasmodium falciparum [1], 5 µM against Falcipain 2 and 4 µM in the test with Plasmodium falciparum [3]. For the same compound, the Activity in the test with Hemozoin [5] worked out at 50%.
On to `OC1=C2Sc3cc(Cl)ccc3N=C2CC(c2ccc(Cl)cc2Cl)C1` (stereo not drawn), for which the 50% inhibitory concentration (IC50) against Falcipain 2 is 10 µM.
`COc1ccc(C2CC3=Nc4ccc(Cl)cc4SC3=C(O)C2)cc1OC` (stereo not drawn) yielded an IC50 against Falcipain 2 of 30 µM.
As for `OC1=C2Sc3cc(F)ccc3N=C2CC(c2ccc(Cl)cc2)C1` (stereo not drawn), the IC50 in the test with Plasmodium falciparum [1] was 3 µM; against Falcipain 2, 5 µM; in the test with Plasmodium falciparum [3] it was 4 µM; in the test on MDCK it was greater than 100 µM. The same compound displayed an Activity with Hemozoin [4] of 90%.
At Falcipain 2, `COc1ccc(C2CC3=Nc4ccc(Cl)cc4SC3=C(O)C2)cc1` (stereo not drawn) gave an IC50 of 10 µM.

The term IC50 denotes the concentration that gives 50% inhibition.
